Measurements from different studies.
Lines come from different studies, so protocols differ.
Target: MAP kinase-activated protein kinase 5 (MAPKAPK5, Homo sapiens, UniProt Q8IW41)

Structure (SMILES) | test | setting | measurement | value
CC(C)(C)C(=O)c1sc(NC2CCCCC2)nc1N | enzyme activity, inhibitor | 10 µM | remaining activity | 103%
CC/C(=N\NC(=O)NCc1cccc(O)c1)c1ccc(O)c(C)c1O | enzyme activity, inhibitor | 0.1 µM | inhibition | -8%
COc1cc2ncnc(Nc3ccc(Oc4ccccc4)cc3C)c2cc1OC | enzyme activity, inhibitor | 1 µM | inhibition | 3%
CCN(CC)CCNC(=O)c1c(C)[nH]c(/C=C2\C(=O)Nc3ccc(F)cc32)c1C | cell-free assay | 0.5 µM | remaining signal | 82.7%
Cc1cc(NC(=O)c2cccc3cc(-c4cccc5[nH]nc(N)c45)ccc23)ccc1F | enzyme activity, inhibitor | 0.1 µM | activity vs control | 103%
COc1cc(Cl)c(C(=O)N[C@@H](CN[C@H]2CC[C@@H](N)CC2)Cc2ccc(C#N)cc2)cc1-c1ccc(CN[C@H](C)c2ccc(C)cc2)o1 | enzyme activity, inhibitor | 1 µM | remaining activity | 89%
COCCOc1nc(-c2ccc(Cl)nc2)nc2c1CN(C(=O)c1ncn3ccccc13)CC2 | cell-free assay, competition with immobilised ligand | 0.1 µM | remaining binding | 100%
O=C(CSc1nc2nccnc2c(=O)n1CCc1ccccc1)Nc1nccs1 | enzyme activity, inhibitor | 10 µM | inhibition | -2%
Cn1cnc(Br)c1C1=CN(c2ncnc3[nH]cnc23)CCS1 | enzyme activity, inhibitor, radiometric | 50 nM | inhibition | 20.3%
COc1cc(Nc2cnc(C#N)c(O[C@H](C)CN(C)C)n2)ncc1-c1cnn(C)c1 | enzyme activity, inhibitor, radiometric | 1 µM | remaining activity | 78%
C[C@@H]1CCN(C(=O)CC#N)C[C@@H]1N(C)c1ncnc2[nH]ccc12 | cell-free assay, inhibitor | 0.5 µM | remaining signal | 97.3%
CNC(=O)Nc1ccc2c(c1)CC[C@@]21OC(=O)N(CC(=O)N(Cc2ccc(F)cc2)[C@@H](C)C(F)(F)F)C1=O | cell-free assay, competition with immobilised ligand | 1 µM | remaining binding | 82%
Cn1c(=O)n(-c2ccc(C(C)(C)C#N)cc2)c2c3cc(-c4cnc5ccccc5c4)ccc3ncc21 | enzyme activity, inhibitor | 10 µM | remaining activity | 93%
FC(F)(F)Oc1cccc(-c2cnc3ccc(-c4ccncc4)nn23)c1 | enzyme activity, inhibitor, radiometric | 5 µM | activity vs control | 85%
COc1ccc2cc(OCC3(C(=O)O)CN(C(=O)c4ccc(F)cc4)C3)ccc2c1 | cell-free assay, competition with immobilised ligand | 1 µM | remaining binding | 76%
CN(c1ncccc1CNc1nc(Nc2ccc3c(c2)CC(=O)N3)ncc1C(F)(F)F)S(C)(=O)=O | enzyme activity, inhibitor | 1 µM | inhibition | 0%
C[C@H](NC(=O)c1cnc2n1[C@](C)(Cc1ccc(C#N)cc1)C(=O)N2c1cc(Cl)c(F)c(Cl)c1)C(=O)NC1(c2ccccn2)CC1 | cell-free assay, competition with immobilised ligand | 1 µM | remaining binding | 96%

Structure (SMILES) | test | setting | measurement | value
COc1ccc(COc2ccc(Cc3cnc(N)nc3N)cc2OC)cc1 | cell-free assay | 0.5 µM | remaining signal | 87.5%
Cc1nc(Cc2cccc(C(F)(F)F)c2)sc1-c1ccc(C(N)=O)nc1 | cell-free assay, competition with immobilised ligand | 1 µM | remaining binding | 100%
CNCc1ccc(-c2cc(-c3nc(-c4ccc(S(=O)(=O)C(C)C)cc4)cnc3N)on2)cc1 | enzyme activity, inhibitor | 2 µM | inhibition | 0%
O=c1nc(-c2ccccn2)sc2ccccc12 | binding, competition with immobilised ligand | 1 µM | remaining binding | 92%
CCN(CC)c1ccc(C2=NNC(=O)CC2C)cc1[N+](=O)[O-] (stereo not shown) | enzyme activity, inhibitor | 10 µM | remaining activity | 104%
CCCOc1ccc(OC)c(F)c1C(=O)c1ccc(C(=O)N[C@@H]2CNC[C@H]2NC(=O)c2ccc3[nH]ncc3c2)cc1 | enzyme activity, inhibitor | 10 µM | remaining activity | 91%
CNC(=O)c1cc(Oc2ccc(NC(=O)Nc3ccc(Cl)c(C(F)(F)F)c3)cc2)ccn1 | enzyme activity, inhibitor | 0.3 µM | inhibition | 18%
Cc1ccc(C(=O)Nc2ccc(CN3CCN(C)CC3)c(C(F)(F)F)c2)cc1C#Cc1cnc2cccnn12 | enzyme activity, inhibitor | 23.5 nM | remaining activity | 84%
Nc1cnc(N2CCc3cc(S(=O)(=O)Nc4c(F)cc(Cl)cc4F)cc(N4CCCC4=O)c32)nc1 | cell-free assay, competition with immobilised ligand | 1 µM | remaining binding | 92%
CC(C)(C)c1nc(-c2cccc(NS(=O)(=O)c3c(F)cccc3F)c2F)c(-c2ccnc(N)n2)s1 | enzyme activity, inhibitor, radiometric | 1 µM | remaining activity | 37%
O=C1NC(=O)c2cc(Nc3ccc(F)cc3)c(Nc3ccc(F)cc3)cc21 | cell-free assay | 0.5 µM | remaining signal | 93.4%
Cc1sc(C(=O)NC2COC2)cc1-n1cc(NC(=O)Nc2c(F)cccc2Cl)cn1 | enzyme activity, inhibitor | 10 µM | remaining activity | 96.5%
CC(C)c1ccc(NC(=O)c2cccs2)c(-c2nc3ccccc3[nH]c2=O)c1 | enzyme activity, inhibitor | 1 µM | activity vs control | 106%
FC(F)c1nc2ccccc2n1-c1nc(N2CCOCC2)nc(N2CCOCC2)n1 | enzyme activity, inhibitor | 10 µM | remaining activity | 82%
CC(C)(O)[C@H]1CC[C@H](Nc2ccc3ncc(-c4cccc(C(F)(F)F)c4)n3n2)CC1 | enzyme activity, inhibitor | 1 µM | remaining activity | 105%
CO[C@@H](C)c1c(Nc2ccc([C@@H](N(C)C(=O)C3CCS(=O)(=O)CC3)C(F)(F)F)cc2)cnc2cc(Cl)nn12 | cell-free assay, competition with immobilised ligand | 1 µM | remaining binding | 100%
Cc1ccc(Nc2nccc(N(C)c3ccc4c(C)n(C)nc4c3)n2)cc1S(N)(=O)=O | enzyme activity, inhibitor | 10 µM | inhibition | 4%
